In the RNAGym collection of RNA variant scans (doi:10.1126/science.aae0568):
This sample holds only a part of the variants without activity.

B1: tRNA (parent)
chain: GUUCCGUUGGCGUAAUGGUAACGCGUCUCCCUCCUAAGGAGAAGACUGCGGGUUCGAGUCCCGUACGGAACG

Variants of: B1
Assay: yeast fitness relative to wild type (ratio to wild type); higher = fitter; tRNA-Arg(CCU), competitive growth, 37 C, YPD
In short: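 Variants of the tRNA-Arg(CCU) gene, chemically synthesised with a 3% per-site mutation rate at 69 sites, were placed at the native genomic locus in Saccharomyces cerevisiae. The pooled strains were competed in YPD at 37°C for 24 hours in six parallel replicates. Gene amplicons from the start population and from each end population were read by 100-nucleotide paired-end sequencing. Darwinian fitness relative to wild type came from changes in genotype frequencies; genotypes needed ≥ 100 starting reads, and estimates < 0.5 were set to 0.5.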
In the case of GUUCCGUUGGCGUAAUGGUAACGUGCCCCCCUCCUAAGGAGAAGACUGCGGCUUCGAGUGCCGUACGGAACG [C24U U26C U28C G52C C60G], the yeast fitness is reported as no more than 0.5.
GUUCCGUUGGCGUAAUGGUAACGCAUCUCCCUCCUUAGGAGAAGACUGCGGGUUCGAGUCCCGUACGGAACG [G25A A36U] showed a yeast fitness of 0.564.
Variant GUUCCGUUGGCGUAAUGGUAACGUGUCUCCCGCCUAAGGUGAAGACUGCGGGUUCGAGUCCCGUACGGAACG [C24U U32G A40U] has a yeast fitness of 0.513.
With GUUCCGUUGGCGUAAUGGUAACGUGUCUCCCUCCUAACGGGAAGACUGCGGGUUCGAGUCCCGUACGGAACG [C24U G38C A40G] the yeast fitness was no more than 0.5.
GUUCCGUUGGCGUAAUGGUAACGUGUCUCCCUCCCAAGGAGAAGACUGCGGGUUCGAGUCCCGUACGGACCG [C24U U35C A70C] showed a yeast fitness of 0.671.
With GUUCCGUUGGCGUAAUGGUAACGUGUCUCCCUCCUAAGGAGAAGACUGCGCGUUCGAGUCCCGUACGGAACG [C24U G51C] the yeast fitness was 0.624.
Work on GUUCCGUUGGCGUAAUGGUAACGUGUCUCCCUCCUAAGGAGAAGACUGCGGGUUCGACUCCCGUACGGAACG [C24U G58C] yielded a yeast fitness of 0.89.
With GUUCCGUUGGCGUAAUGGUAACGUGACGCCCUCCUAAGGAGAAGACUGCGGGUUCGAGUCCCGUACGGAACG [C24U U26A U28G] the yeast fitness was 0.506.
For GUUCCGUUGGCGUAAUGGUAACGUGUCUCCCUCCUAAGGAGAAGACUACGGGUUCGAGUCCCCUACGGAACG [C24U G48A G63C], the yeast fitness was 0.768.
GUUCCGUUGGCGUAAUGGUAACGUGUCUCCCUCCUAAGGAGAAGACUGCGGGCUUGAGUCCCGUACGGAACG [C24U U53C C55U] showed a yeast fitness of no more than 0.5.
GUUCCGUUGGCGUAAUGGUAACGUGUCUCCCUCCUAAGGAGAAGACAGCGGGUUCGAGUCCCGCAUGGAACG [C24U U47A U64C C66U] showed a yeast fitness of no more than 0.5.
Work on GUUCCGUUGGCGUAAUGGUAACGUGUCUCCCUCCUAAGGAGAAGACCGCGGGUUCGAGUCCCAUACGGAACG [C24U U47C G63A] yielded a yeast fitness of 0.829.
GUUCCGUUGGCGUAAUGGUAACGUGUCUCCCGCCUAAGGAGAAGACUGUGGGUUCGAGUACCGUACGGAACG [C24U U32G C49U C60A] gave a yeast fitness of 0.646.
With GUUCCGUUGGCGUAAUGGUAACGUGUCUCCCUCCUAAGGAGAAGACUGCGGCUUCGAGUCCCGUACGGAACG [C24U G52C] the yeast fitness was 0.702.
In the case of GUUCCGUUGGCGUAAUGGUAACGCAUCUCCCUCCUAUGGAGAAGACUGCGGGUACGAGUCCCGUACGGAACG [G25A A37U U54A], the yeast fitness is reported as no more than 0.5.
Variant GUUCCGUUGGCGUAAUGGUAACGUGUCUCCCUCCUAAGGAGAAAACUGCGGGUUCGAGUCCCGUAAGGAACG [C24U G44A C66A] has a yeast fitness of 0.563.
GUUCCGUUGGCGUAAUGGUAACGUGCCUCCCUCCUAAGGAGAAGACUGCGGGUUCGUGUCCCGUACGGAACG [C24U U26C A57U] gave a yeast fitness of no more than 0.5.
GUUCCGUUGGCGUAAUGGUAACGUGUCUCCCUCCUAAGAAGAAGACUGCGGGUUCGCGUCCCGUACGGAACG [C24U G39A A57C] showed a yeast fitness of 0.727.
For GUUCCGUUGGCGUAAUGGUAACGUGUCUCCCUCCUAAGGAGAAGACUGCGGGUUCGAGUCCCGUACGCAUCG [C24U G68C A70U], the yeast fitness was no more than 0.5.
Variant GUUCCGUUGGCGUAAUGGUAACGCAUCUCCCUCCUACGGAGAAGACUGCGGGUUCGAGUCUCGUACGGAACG [G25A A37C C61U] has a yeast fitness of 0.572.
With GUUCCGUUGGCGUAAUGGUAACGUGCCUCCCUCCUAAGGAGAAGACUGCGGGUUCGAGUCCCGUACGGAUCG [C24U U26C A70U] the yeast fitness was 0.678.
With GUUCCGUUGGCGUAAUGGUAACGUGUCUCCCUCCUAAGGACCAGACUGCGGGUUCGAGUCCCGUACGGAACG [C24U G41C A42C] the yeast fitness was 0.553.
In the case of GUUCCGUUGGCGUAAUGGUAACGUGUCUCCCUCCUAAGGAGAAGACUGCGGGUACGAGUCCCGUACGGAACG [C24U U54A], the yeast fitness is reported as 0.624.
GUUCCGUUGGCGUAAUGGUAACGUGUCUCCCUCCUAAGGAGAAGACUGCGGGUCCGAGUCCCGUACGGAACG [C24U U54C] showed a yeast fitness of 0.812.
GUUCCGUUGGCGUAAUGGUAACGUGUCUCCCUCCUAAGGAGAAGACUCCGGGUUUGAGUCCCGUACGGAACG [C24U G48C C55U] gave a yeast fitness of 0.614.
GUUCCGUUGGCGUAAUGGUAACGUGUCUCCCGCCUAAGGUGAAGACUGCGGGCUCGAGUCCCGGACGGAACG [C24U U32G A40U U53C U64G] gave a yeast fitness of no more than 0.5.
GUUCCGUUGGCGUAAUGGUAACGUGCCUCCCUCCUAAGGAGAAGACUGCGGGUUCGAGUCCCAUGCGGAACG [C24U U26C G63A A65G] showed a yeast fitness of no more than 0.5.
GUUCCGUUGGCGUAAUGGUAACGUGUCUCCCUCCUAAGGAGAAGACUGCGCGUUCGAGUCCCGUACGAAACG [C24U G51C G68A] showed a yeast fitness of no more than 0.5.
GUUCCGUUGGCGUAAUGGUAACGUGUCUCCCUCCUAAGGAGAAGACUCCGGGUUCGAGUCCCGUACGGAACG [C24U G48C] gave a yeast fitness of 0.955.
Variant GUUCCGUUGGCGUAAUGGUAACGUGUCUCCCUCCUAAGGAGAAGACUACGGGUUCGAGUCCCGUACGGAACG [C24U G48A] has a yeast fitness of 0.915.
GUUCCGUUGGCGUAAUGGUAACGUGCCUCCCUCCUAAGGCGAAGACUGCGGGUUCGAGUCCCGUACGGAACG [C24U U26C A40C] gave a yeast fitness of 0.572.
Variant GUUCCGUUGGCGUAAUGGUAACGUGUCUCCCUCCUAAGGAAAAGACUGCGGGUUCGAGUCCCGUACGAAACG [C24U G41A G68A] has a yeast fitness of no more than 0.5.
Variant GUUCCGUUGGCGUAAUGGUAACGUGUCUCCCUCCAAAGGAGGAGACUGCGGGUUCGAGUCCCGUACGGUACG [C24U U35A A42G A69U] has a yeast fitness of no more than 0.5.
In the case of GUUCCGUUGGCGUAAUGGUAACGUGUCUCCCUCCUAAGGAGAAGACUGCGAGUUCGAAUCCCGUACAGAACG [C24U G51A G58A G67A], the yeast fitness is reported as no more than 0.5.
GUUCCGUUGGCGUAAUGGUAACGUGUCUCCCUCCUAAGGAGAAGACCGCGGGUUGGAGUCCCGUACGGAUCG [C24U U47C C55G A70U] showed a yeast fitness of 0.642.
Work on GUUCCGUUGGCGUAAUGGUAACGUGUCUCCCUCCUAAAGAGAAGACUGCGACUUCGAGUCCCGUACGGAACG [C24U G38A G51A G52C] yielded a yeast fitness of 0.634.
GUUCCGUUGGCGUAAUGGUAACGCAUCUCCCUCCUAAGGCGAAGACUGCGGGUUCGAGUCCCGUCCGGAACG [G25A A40C A65C] gave a yeast fitness of 0.739.
For GUUCCGUUGGCGUAAUGGUAACGUGUCCCCCUCCUAAGGCGAAGACUGCGGGUUCGAGUCCCGUACGGCACG [C24U U28C A40C A69C], the yeast fitness was no more than 0.5.
